viability, Activity and IC50 data for 1 molecule are collected here from ChEMBL document CHEMBL4038311, “An Ursolic Acid Derived Small Molecule Triggers Cancer Cell Death through Hyperstimulation of Macropinocytosis” (J Med Chem, 2017).

What is called IC50 is the concentration that gives 50% inhibition.

Molecules are shown by their SMILES. The source made the active and inactive calls. No cut-off for these calls is given here.

Data set [1] has as its system MCF7. Put plainly: Anticancer activity against human MCF7 cells assessed as cell viability at 20 uM after 48 hrs by CCK8 assay relative to control. Format: functional. The settings on record: MCF7, 48 h, read-out: Activity. Summed up:
(§1)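 Cells (5000/well, pre-incubated overnight) exposed to 20 µM for 48 h. CCK-8 absorbance read at 450 nm. Viability given as percent of vehicle (DMSO) control, mean ± SD. Six parallel wells per condition, at least three independent repeats.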
For orientation: Formazan colour is commonly taken as a measure of viable cells.

The test system of data set [2] is HeLa. Put plainly: Induction of macropinocytosis in human HeLa cells assessed as colocalization of lucifer yellow and early endosomal marker EEA1 at 20 uM after 6 to 24 hrs by confocal microscopic analysis. In kind it is functional, cell-based. The method, boiled down:
(§2)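 HeLa on poly-L-lysine coverslips given 0.1% DMSO or 20 µM for indicated times, then loaded with Lucifer yellow CH. Fixed in 4% PFA 30 min, permeabilized with 0.1% Triton X-100, blocked with 5% BSA. Anti-EEA1, -LAMP1 or -Rab7 applied overnight at 4 °C, Alexa488 secondary 1 h, DAPI counterstain. Confocal imaging.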

Data set [3] concerns HepG2. Nature of the data set: Anticancer activity against human HepG2 cells assessed as cell viability at 20 uM after 48 hrs by CCK8 assay relative to control. In kind it is functional. The conditions noted are these: HepG2, 48 h, read-out: Activity. The method, boiled down: as §1
The test system of data set [4] is HeLa. Nature of the data set: Induction of macropinocytosis in human HeLa cells assessed as formation of lysosomal degradative compartments at 20 uM after 24 hrs by Lysotracker red staining-based confocal microscopic analysis. In kind it is functional, cell-based. The method, boiled down:
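HeLa given 20 µM for 24 h, then labelled live with 50 nM LysoTracker Red (30 min) or 200 nM MitoTracker Red CMXRos (1 h) in medium, after Lucifer yellow loading. Imaged live by confocal microscopy.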

For data set [5], the system named is HeLa. Nature of the data set: Induction of apoptosis in human HeLa cells assessed as pyknotic chromatin formation at 20 uM after 24 hrs by transmission electron microscopic analysis. Format: functional, cell-based. The method, boiled down:
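HeLa exposed to 20 µM for 24 h, then fixed, dehydrated and resin-embedded. Ultrathin sections on copper grids stained with uranyl acetate and lead citrate, then examined by TEM.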

The subject of data set [6] is HeLa. Put plainly: Anticancer activity against human HeLa cells assessed as decrease in cell viability at 20 uM preincubated cells with 3-MA followed by compound addition measured after 24 to 48 hrs by CCK8 assay. Format: functional, cell-based. Summed up:
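HeLa cells pretreated 1 h with or without 3-MA, then exposed to 20 µM or 0.1% DMSO for 24 h or 48 h. Viability by CCK-8 absorbance at 450 nm.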

Data set [7] deals with HeLa. Nature of the data set: Induction of methuosis in human HeLa cells assessed as increase in vacuole formation preincubated cells with dynamin inhibitor dynasore for 1 hr followed by compound addition measured after 24 hrs by phase contrast microscopic analysis. Format: functional, cell-based. Summed up:
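HeLa cells grown in DMEM with 10% FBS, 100 U/ml penicillin and 100 µg/ml streptomycin at 37 °C, 5% CO2 humidified air. The inhibitor was added before compound exposure. Vacuolization was judged in live cells by phase-contrast microscopy.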

Data set [8] concerns HepG2. Nature of the data set: Anticancer activity against human HepG2 cells assessed as cell viability after 48 hrs by CCK8 assay. Format: functional, cell-based. The settings on record: HepG2, 48 h. Summed up:
(§3)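 Seeded at 1000 cells/well in DMEM with 10% FBS at 37 °C, 5% CO2, overnight pre-incubation. Serial dilutions from a 100 mM DMSO stock gave final 0–50 µM, with 48 h exposure. CCK-8 read at 450 nm. IC50 fitted against DMSO control, given with s.d., n = 3 independent experiments.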

Data set [9] concerns HeLa. Put plainly: Induction of methuosis in human HeLa cells assessed as decrease in cell viability preincubated cells with vacuolar-type H+-ATPase inhibitor Baf-A1 for 1 hr followed by compound addition measured after 48 hrs by CCK8 assay. In kind it is functional, cell-based. Summed up:
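HeLa incubated 1 h with 100 nM Baf-A1 before compound addition. Viability measured by CCK-8 at 450 nm against DMSO control.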

A further data set concerns HT-1080. Nature of the data set: Anticancer activity against human HT1080 cells assessed as cell viability after 48 hrs by CCK8 assay. In kind it is functional, cell-based. The conditions noted are these: HT-1080, 48 h. The method, boiled down:
as §3

Data set [10] has as its system HeLa. Put plainly: Induction of methuosis in human HeLa cells assessed as increase in vacuole formation preincubated cells with vacuolar-type H+-ATPase inhibitor Baf-A1 for 1 hr followed by compound addition measured after 24 hrs by phase contrast microscopic analysis. In kind it is functional, cell-based. The method, boiled down: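 HeLa cells (DMEM, 10% FBS, penicillin/streptomycin, 37 °C, 5% CO2) were given 100 nM bafilomycin A1 for 1 h before compound addition. Vacuole formation was then scored by phase-contrast imaging of live cells.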

Data set [11] concerns HeLa. Put plainly: Induction of macropinocytosis in human HeLa cells assessed as colocalization of lucifer yellow and lysosomal marker LAMP1 at 20 uM after 6 to 24 hrs by confocal microscopic analysis. Format: functional, cell-based. The settings on record: TDE = time-dependent effect. The method, boiled down:
as §2

The test system of data set [12] is SK-N-MC. Nature of the data set: Anticancer activity against human SK-N-MC cells assessed as vacuole formation at 20 uM after 24 hrs by phase contrast microscopic analysis. In kind it is functional, cell-based.
The subject of data set [13] is HeLa. Put plainly: Anticancer activity against human HeLa cells assessed as vacuole formation at 20 uM after 12 hrs by phase contrast microscopic analysis. Format: functional, cell-based.
Another data set concerns C2C12. Nature of the data set: Cytotoxicity against mouse C2C12 cells assessed as vacuole formation at 20 uM after 24 hrs by phase contrast microscopic analysis relative to control. Format: cell-based. The settings on record: c2c12, 24 h. Summed up: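 C2C12 or HDF cells given 20 µM or 0.1% DMSO for 24 h, then imaged live by phase-contrast microscopy.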
Data set [14] concerns HeLa. Put plainly: Induction of autophagy in human HeLa cells assessed as LC3-2 accumulation at 20 uM preincubated cells with 3-MA followed by compound addition measured after 24 hrs by Western blot analysis. Format: functional, cell-based. Summed up: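 HeLa pretreated 1 h with or without 3-MA, then 20 µM for 24 h. Lysed in RIPA with protease inhibitors, protein by BCA, SDS-PAGE onto PVDF. Blocked 5% milk, anti-LC3 overnight at 4 °C, secondary 2 h at RT. Infrared imaging, GAPDH loading control.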
(In general: A western blot detects proteins with antibodies after separation by electrophoresis.)

In data set [15] the test system is HeLa. Put plainly: Anticancer activity against human HeLa cells assessed as vacuole formation at 20 uM after 24 hrs by phase contrast microscopic analysis. In kind it is functional, cell-based.
Data set [16] deals with HeLa. Put plainly: Induction of macropinocytosis in human HeLa cells assessed as colocalization of lucifer yellow and late endosomal marker Rab7 at 20 uM after 6 to 24 hrs by confocal microscopic analysis. In kind it is functional, cell-based. The settings on record: TDE = time-dependent effect. Summed up: as §2
For data set [17], the system named is HeLa. Put plainly: Induction of methuosis in human HeLa cells assessed as decrease in cell viability preincubated cells with actin inhibitor cytochalasin D for 1 hr followed by compound addition measured after 48 hrs by CCK8 assay. In kind it is functional, cell-based.
For data set [18], the system named is SK-N-MC. Put plainly: Anticancer activity against human SK-N-MC cells assessed as cell viability after 48 hrs by CCK8 assay. Format: functional, cell-based. Summed up:
as §3

For data set [19], the system named is MCF7. Put plainly: Anticancer activity against human MCF7 cells assessed as cell viability after 48 hrs by CCK8 assay. Format: functional, cell-based. The settings on record: MCF7, 48 h. Summed up:
as §3

For data set [20], the system named is HeLa. Put plainly: Anticancer activity against human HeLa cells assessed as cell viability at 20 uM after 48 hrs by CCK8 assay relative to control. Format: functional. The settings on record: read-out: Activity. The method, boiled down:
as §1

In data set [21] the test system is HeLa. Nature of the data set: Induction of macropinocytosis-like cytosolic vacuolization in human HeLa cells at 20 uM measured within 4 hrs by time lapse phase contrast microscopic analysis. In kind it is functional, cell-based. Summed up:
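HeLa plated at 50,000 per glass-bottom dish, pre-incubated overnight, then given 20 µM in a live-cell chamber (37 °C, 5% CO2). Phase-contrast frames captured every 90 sec.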

The test system of data set [22] is SK-N-MC. Put plainly: Anticancer activity against human SK-N-MC cells assessed as cell viability at 20 uM after 48 hrs by CCK8 assay relative to control. In kind it is functional. The conditions noted are these: read-out: Activity. Summed up:
as §1

In the case of `C[C@H]1[C@H](C)CC[C@]2(C(=O)O)CC[C@]3(C)C(=CC[C@@H]4[C@@]5(C)Cc6cnn(-c7ccc(C#N)cc7)c6C(C)(C)[C@@H]5CC[C@]43C)[C@H]12`, the viability at 20 µM with MCF7 [1] turned out to be 25.2%; in the data set on HepG2 [3] it was 27.9%; in the data set with HeLa [20], 18.6%; in the data set on SK-N-MC [22], 28.6%. The outcome in the data set with HeLa [2], in the data set with HeLa [4], in the data set on HeLa [6], with SK-N-MC [12], with HeLa [13] and with HeLa [15] was Active. Besides, the outcome in the data set with HeLa [21] was Active. Besides, the outcome in the data set with HeLa [5], in the data set with HeLa [7], in the data set with HeLa [9], in the data set with HeLa [10], with HeLa [14] and in the data set on HeLa [17] was inactive. Also, the IC50 came to 16.6 µM with HepG2 [8], 17.2 µM with HT-1080, 17.1 µM in the data set on SK-N-MC [18] and 17.6 µM in the data set on MCF7 [19]. The Activity result in the data set on HeLa [11] is “Tde”; in the data set with C2C12 it was “Toxic”; with HeLa [16], “Tde”.
